Experimental data from ChEMBL document CHEMBL4196053, “Endoperoxide-8-aminoquinoline hybrids as dual-stage antimalarial agents with enhanced metabolic stability” (Eur J Med Chem, 2018).
Active and inactive are the calls of the source. No cut-off for these calls is given here.

Columns and labels:
Plasmodium falciparum = assay: Antiplasmodial activity against chloroquine resistant Plasmodium falciparum W2 erythrocytic ring stage after 48 hrs using hypoxanthine by flow cytometric analysis; format: functional, organism-based; details: W2, 48 h
How it was run: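 Ring-stage W2 P. falciparum synchronized with 5% sorbitol, about 1% parasitemia in human erythrocytes. Cells fixed in 2% formaldehyde, stained with 1 nM YOYO-1, infected cells counted by flow cytometry. IC50 taken against untreated controls; two experiments, four replicates each.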

[1] = Half life in rat liver microsomes at […] in presence of NADPH by HPLC analysis; format: ADME, microsome
[2] = Intrinsic clearance in rat liver microsomes assessed per mg protein at […] in presence of NADPH by HPLC analysis; format: ADME, microsome; details: read-out: CLH
[3] = Cytotoxicity against human Caco2 cells assessed as reduction in cell viability after 72 hrs by neutral red dye based assay; details: Caco-2 cells
How it was run: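 CaCo-2 cells grown in RPMI-1640 with 10% FBS and antibiotic-antimycotic at 37°C, 5% CO2. Exposed once confluent for 72 h to compound diluted in medium, organic solvent ≤1%. Medium then removed and cells washed with PBS.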

Huh-7 = assay: Cytotoxicity against human HuH7 cells assessed as reduction in cell viability at 10 uM after 48 hrs by Alamar blue assay; format: cell-based; details: huh-7, 48 h
How it was run: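 Huh-7 cells seeded and infected with P. berghei sporozoites as in the liver-stage assay, with compound added about 1 h before infection and DMSO vehicle in controls. Host cell viability read by AlamarBlue fluorescence 48 h post-infection.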

Plasmodium berghei [4] = assay: Antiplasmodial activity against luciferase expressing Plasmodium berghei sporozoites infected in human HuH7 cells at 10 uM preincubated for 1 hr followed by parasite infection measured after 48 hrs by bioluminescence analysis relative to control; format: functional
How it was run: (§1)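 Huh-7 hepatoma cells (1.0 × 10^4/well) seeded the day before. Compound-containing medium added about 1 h before infection with fresh firefly luciferase-expressing P. berghei sporozoites from Anopheles stephensi salivary glands, then spun 1700 g for 5 min. DMSO vehicle in controls. Parasite load read by bioluminescence 48 h post-infection. Initial screen at fixed concentrations; EC50 from nonlinear regression of normalized dose-response data.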

Plasmodium berghei [5] = assay: Antiplasmodial activity against luciferase expressing Plasmodium berghei sporozoites infected in human HuH7 cells at 2 uM preincubated for 1 hr followed by parasite infection measured after 48 hrs by bioluminescence analysis relative to control; format: functional; how it was run: as §1
Plasmodium berghei [6] = assay: Antiplasmodial activity against luciferase expressing Plasmodium berghei infected in human HuH7 cells preincubated for 1 hr followed by parasite infection measured after 48 hrs by bioluminescence analysis; format: functional, organism-based; details: Huh-7; how it was run: as §1
[7] = Selectivity index, ratio of CC50 for human Caco2 cells to IC50 for chloroquine resistant Plasmodium falciparum W2 erythrocytic ring stage; format: toxicity; details: Caco-2 cells, read-out: Ratio CC50/IC50

| Structure (SMILES) | EC50 (Plasmodium falciparum) [nM] | half-life [1] [min] | microsomal CLint [2] [µL/min/mg] | CC50 at 72 h [3] [nM] | Activity (Huh-7) | Activity (Plasmodium berghei [4]) | Activity (Plasmodium berghei [5]) | EC50 (Plasmodium berghei [6]) [nM] | selectivity ratio [7] |
| --- | --- | --- | --- | --- | --- | --- | --- | --- | --- |
| COc1cc(NC(=O)C2CCC3(CC2)OOC2(OO3)C3CC4CC(C3)CC2C4)c2ncccc2c1-c1ccc(F)cc1 (stereo not drawn) | 916 | 60 | 23.1 |  |  |  |  |  |  |
| COc1cc(NC(C)CCCNCC2CCC3(CC2)OOC2(OO3)C3CC4CC(C3)CC2C4)c2ncccc2c1-c1ccc(C)cc1 (stereo not drawn) | 176 |  |  | 11700 | Toxic | Active | Active |  |  |
| COc1cc(NC(C)CCCNCC2CCC3(CC2)OOC2(OO3)C3CC4CC(C3)CC2C4)c2ncccc2c1-c1ccoc1 (stereo not drawn) | 120 |  |  |  | Toxic | Active | Active |  |  |
| COc1cc(NC(C)CCCNC(=O)C2CCC3(CC2)OOC2(OO3)C3CC4CC(C3)CC2C4)c2ncccc2c1-c1ccccc1 (stereo not drawn) | 204 | 42 | 33 | > 50000 | Non-Toxic | Active | >50% | 1690 |  |
| COc1cc(NC(C)CCCNC(=O)C2CCC3(CC2)OOC2(OO3)C3CC4CC(C3)CC2C4)c2ncccc2c1Br (stereo not drawn) | 16 | 14 | 99 |  | Toxic | Active | >50% |  |  |
| COc1cc(NCCCNC(=O)C2CCC3(CC2)OOC2(OO3)C3CC4CC(C3)CC2C4)c2ncccc2c1-c1ccc(F)cc1 (stereo not drawn) | 15 | 35 | 39.6 |  | Non-Toxic | Active | >50% | 2610 |  |
| COc1cc(NC(=O)C2CCC3(CC2)OOC2(OO3)C3CC4CC(C3)CC2C4)c2ncccc2c1-c1ccc(Cl)cc1 (stereo not drawn) | 4190 | 125 | 11.1 |  |  | 37% |  |  |  |
| COc1cc(NCCCCCNC(=O)C2CCC3(CC2)OOC2(OO3)C3CC4CC(C3)CC2C4)c2ncccc2c1-c1ccc(F)cc1 (stereo not drawn) | 17 | 25 | 55.4 |  | Non-Toxic | Active | >50% | 1640 |  |
| COc1cc(NC(C)CCCNC(=O)C2CCC3(CC2)OOC2(OO3)C3CC4CC(C3)CC2C4)c2ncccc2c1-c1ccc(C)cc1 (stereo not drawn) | 141 | 87 | 15.9 | > 50000 | Non-Toxic | Active | >50% | 1650 |  |
| COc1cc(NC(C)CCCNC(=O)C2CCC3(CC2)OOC2(OO3)C3CC4CC(C3)CC2C4)c2ncccc2c1-c1ccsc1 (stereo not drawn) | 45 | 37 | 37.4 | > 50000 | Non-Toxic | Active | >50% | 2110 | > 600 |
| COc1cc(NC(C)CCCNC(=O)C2CCC3(CC2)OOC2(OO3)C3CC4CC(C3)CC2C4)c2ncccc2c1-c1ccc(Cl)cc1 (stereo not drawn) | 75 | 129 | 10.7 | > 50000 | Non-Toxic | Active | >50% | 2810 | > 1000 |
| COc1cc(NC(C)CCCNC(=O)C2CCC3(CC2)OOC2(OO3)C3CC4CC(C3)CC2C4)c2ncccc2c1-c1ccc(Br)cc1 (stereo not drawn) | 61 |  |  | > 50000 | Non-Toxic | Active | >50% | 4440 | > 1000 |
| COc1cc(NCCCCNC(=O)C2CCC3(CC2)OOC2(OO3)C3CC4CC(C3)CC2C4)c2ncccc2c1-c1ccc(F)cc1 (stereo not drawn) | 15 | 15 | 92.4 | 10200 | Non-Toxic | Active | >50% | 1110 |  |
| CCOC(=O)C1CCC2(CC1)OOC1(OO2)C2CC3CC(C2)CC1C3 (stereo not drawn) |  |  |  |  |  |  |  | 17300 |  |
| COc1cc(NC(C)CCCNCC2CCC3(CC2)OOC2(OO3)C3CC4CC(C3)CC2C4)c2ncccc2c1-c1ccc(Cl)cc1 (stereo not drawn) |  |  |  | 13200 | Toxic | Active | Active |  |  |
| COc1cc(NC(=O)C2CCC3(CC2)OOC2(OO3)C3CC4CC(C3)CC2C4)c2ncccc2c1-c1ccccc1 (stereo not drawn) | 287 | 42 | 33 |  |  | 52% |  |  |  |
| COc1cc(NC(C)CCCN)c2ncccc2c1-c1ccc(C)cc1 (stereo not drawn) | 2350 |  |  |  |  |  |  | 5430 |  |
| COc1cc(NC(=O)C2CCC3(CC2)OOC2(OO3)C3CC4CC(C3)CC2C4)c2ncccc2c1-c1ccc(Br)cc1 (stereo not drawn) | 5670 | 124 | 11.2 |  |  | 35% |  |  |  |
| COc1cc(NC(C)CCCNCC2CCC3(CC2)OOC2(OO3)C3CC4CC(C3)CC2C4)c2ncccc2c1-c1ccsc1 (stereo not drawn) | 81 |  |  |  | Toxic | Active | Active |  |  |
| COc1cc(NC(C)CCCNCC2CCC3(CC2)OOC2(OO3)C3CC4CC(C3)CC2C4)c2ncccc2c1-c1ccc(F)cc1 (stereo not drawn) | 99 |  |  |  | Toxic | Active | Active |  |  |
| COc1cc(NC(C)CCCNC(=O)C2CCC3(CC2)OOC2(OO3)C3CC4CC(C3)CC2C4)c2ncccc2c1-c1ccoc1 (stereo not drawn) | 76 |  |  | > 50000 | Non-Toxic | Active | >50% | 2350 | > 600 |
| COc1cc(NC(C)CCCNCC2CCC3(CC2)OOC2(OO3)C3CC4CC(C3)CC2C4)c2ncccc2c1-c1ccccc1 (stereo not drawn) | 92 |  |  |  | Toxic | Active | Active |  |  |
| C[C@@H]1CC[C@H]2[C@@H](C)C(=O)O[C@@H]3O[C@@]4(C)CC[C@@H]1[C@]32OO4 [ARTEMISININ] | 10 |  |  |  |  |  |  |  |  |
| COc1cc(NC(C)CCCNC(=O)C2CCC3(CC2)OOC2(OO3)C3CC4CC(C3)CC2C4)c2ncccc2c1-c1ccc(F)cc1 (stereo not drawn) | 57 | 40 | 34.6 | > 50000 | Non-Toxic | Active | >50% | 2380 | > 1000 |
| COc1cc(NC(C)CCCNC(=O)C2CCC3(CC2)OOC2(OO3)C3CC4CC(C3)CC2C4)c2ncccc2c1-c1ccc(C(F)(F)F)cc1 (stereo not drawn) | 60 | 100 | 13.9 | > 50000 | Non-Toxic | Active | >50% | 4120 | > 1000 |
| COc1cc(NC(C)CCCNCC2CCC3(CC2)OOC2(OO3)C3CC4CC(C3)CC2C4)c2ncccc2c1-c1ccc(C(F)(F)F)cc1 (stereo not drawn) | 19 |  |  | 10300 | Toxic | 62% | Active |  |  |
